From ChEMBL document CHEMBL1145471, “Small molecule regulators of autophagy identified by an image-based high-throughput screen” (Proc Natl Acad Sci U S A, 2007) come the findings set out here.

The source made the active and inactive calls. The calls are words filed in the database; no cut-off is given here.

Test [1] deals with H4. The test is described as follows: Increase in light chain 3-GFP+ autophagosome vesicle area per cell in human H4 cells at 3.8 uM after 24 hrs by high throughput fluorescence microscopy relative to control. It counts as functional. In short, it runs like this:
(§1)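 H4 cells stably expressing LC3-GFP, seeded in 96-well plates and exposed to compound for 24 h; fixed in 4% paraformaldehyde, nuclei stained with 3 μg/ml DAPI. Automated fluorescence microscopy scored number, size and intensity of LC3-GFP spots; values expressed relative to DMSO-treated wells, rapamycin positive control. Triplicate wells, mean ± SD; experiments repeated three times.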

The test system of test [2] is H4. The test is described as follows: Induction of light chain 3-GFP level in human H4 cells at 6.1 uM after 24 hrs by high throughput fluorescence microscopy relative to control. Type of test: functional. In short, it runs like this:
(§2)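 H4 cells stably expressing LC3-GFP, kept in DMEM/10% FBS at 37°C, 5% CO2, were seeded in 96-well plates and exposed to compound for 24 h. Cells were then fixed in 4% paraformaldehyde and stained with 3 μg/ml DAPI. Automated fluorescence microscopy scored the number, size and intensity of LC3-GFP spots. Values are percent of DMSO wells, in triplicate, mean ± SD. Rapamycin served as positive control.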

Test [3] relates to H4. In words: Increase in light chain 3-GFP+ autophagosome vesicle intensity per cell in human H4 cells at 6.1 uM after 24 hrs by high throughput fluorescence microscopy relative to control. It counts as functional. The essentials:
as §1

Test [4] has as its system H4. The test is described as follows: Increase in light chain 3-GFP+ autophagosome vesicle number per cell in human H4 cells at 6.1 uM after 24 hrs by high throughput fluorescence microscopy relative to control. It counts as functional. In short, it runs like this:
as §2

Test [5] concerns H4. In words: Increase in long-lived protein degradation in human H4 cells after 24 hrs relative to control. More on the design: concentration or dose not given beside the values. It counts as functional.
Test [6] deals with H4. In words: Increase in long-lived protein degradation in human H4 cells after 2 hrs relative to control. More on the design: concentration or dose not given beside the values. Type of test: functional.
The subject of test [7] is H4. The test is described as follows: Increase in long-lived protein degradation in human H4 cells after 4 hrs relative to control. More on the design: concentration or dose not given beside the values. Type of test: functional.
In test [8] the test system is H4. In words: Increase in FYVE-RFP+ vesicle intensity per cell in human H4 cells after 2 hrs relative to control. It counts as functional. More on the design: concentration or dose not given beside the values. In short, it runs like this:
(§3)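 H4 cells stably expressing FYVE-RFP (H4-FYVE), grown in DMEM with 10% FBS, penicillin/streptomycin and 2 mM L-glutamine at 37°C, 5% CO2, seeded in 96-well plates and exposed to compound. Fixed in 4% paraformaldehyde, nuclei stained with 3 μg/ml DAPI, FYVE-RFP+ vesicles quantified by high-throughput fluorescence microscopy against DMSO control. Triplicate wells, mean ± SD.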

Test [9] has as its system H4. In words: Induction of light chain 3-GFP level in human H4 cells at 3.9 uM after 24 hrs by high throughput fluorescence microscopy relative to control. It counts as functional. The essentials: as §2
In test [10] the test system is H4. The test is described as follows: Increase in FYVE-RFP+ vesicle intensity per cell in human H4 cells after 4 hrs relative to control. Type of test: functional. Details: concentration or dose not given beside the values. In short, it runs like this:
as §3

Test [11] relates to H4. The test is described as follows: Increase in light chain 3-GFP+ autophagosome vesicle intensity per cell in human H4 cells at 3.9 uM after 24 hrs by high throughput fluorescence microscopy relative to control. It counts as functional. In short, it runs like this:
as §1

The subject of test [12] is H4. The test is described as follows: Increase in FYVE-RFP+ vesicle intensity per cell in human H4 cells after 8 hrs relative to control. It counts as functional. Details: concentration or dose not given beside the values. In short, it runs like this:
as §3

Test [13] concerns H4. In words: Increase in ratio of light chain 3 subunit 2 to light chain 3 subunit 1 in human H4 cells at 3.9 uM after 4 hrs by Western blot. Type of test: functional, cell-based. In short, it runs like this: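 H4 cells were treated with each compound for 4 h, then lysed. Lysates were immunoblotted with anti-LC3 antibody, with actin as loading control. LC3II and LC3I bands were compared as an LC3II/LC3I ratio.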
(Immunoblotting shows a protein as a band on a membrane.)

For test [14], the target named is T1, Serine/threonine-protein kinase mTOR (Homo sapiens, UniProt P42345). In words: Effect on mTOR phosphorylation in human H4 cells at 3.9 uM after 4 hrs. It counts as cell-based. The essentials: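 H4 cells exposed to compound for 4 h. Lysates analysed by Western blot with anti-phospho and anti-total mTOR antibodies, with actin as loading control. Rapamycin served as reference.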

Test [15] concerns H4. In words: Increase in long-lived protein degradation in human H4 cells after 1 hr relative to control. It counts as functional. Details: concentration or dose not given beside the values.
Test [16] concerns H4. The test is described as follows: Reduction of poly(Q) level in human H4 cells expressing EGFP-Q79-HA after 24 hrs. It counts as functional, cell-based. The essentials: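 H4 cells were transiently transfected with an EGFP-Q79-HA expression vector. The medium was replaced 6 h after transfection and compounds were added. Poly(Q) was detected with anti-HA antibody.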
The subject of test [17] is H4. In words: Increase in light chain 3-GFP+ autophagosome vesicle area per cell in human H4 cells at 3.9 uM after 24 hrs by high throughput fluorescence microscopy relative to control. Type of test: functional. The essentials: as §1
Test [18] concerns H4. The test is described as follows: Increase in light chain 3-GFP+ autophagosome vesicle number per cell in human H4 cells at 3.9 uM after 24 hrs by high throughput fluorescence microscopy relative to control. It counts as functional. In short, it runs like this: as §2
In test [19] the test system is H4. In words: Effect on FYVE-RFP+ vesicle intensity per cell in human H4 cells after 4 hrs relative to control. Details: concentration or dose not given beside the values. Type of test: functional. The essentials:
as §3

For test [20], the system named is H4. The test is described as follows: Increase in light chain 3-GFP+ autophagosome vesicle intensity per cell in human H4 cells at 5.4 uM after 24 hrs by high throughput fluorescence microscopy relative to control. Type of test: functional. In short, it runs like this: as §1
Test [21] deals with T1, Serine/threonine-protein kinase mTOR. The test is described as follows: Effect on mTOR phosphorylation in human H4 cells at 5.4 uM after 4 hrs. Type of test: cell-based. The essentials: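 H4 cells treated with compound for 4 h; lysates analysed by Western blot using anti-phospho/non-phospho mTOR antibody, with actin as loading control; rapamycin used for comparison. Cells grown in DMEM with 10% FBS, penicillin/streptomycin, 2 mM L-glutamine at 37°C, 5% CO2.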

Test [22] deals with H4. The test is described as follows: Increase in ratio of light chain 3 subunit 2 to light chain 3 subunit 1 in human H4 cells at 5.4 uM after 4 hrs by Western blot. It counts as functional, cell-based. In short, it runs like this: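 H4 cells were exposed to compound for 4 h, then lysed. Lysates were blotted with anti-LC3 antibody, with actin as loading control, and the LC3II/LC3I band ratio was taken.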

Test [23] concerns H4. In words: Effect on FYVE-RFP+ vesicle intensity per cell in human H4 cells after 2 hrs relative to control. Details: concentration or dose not given beside the values. It counts as functional. In short, it runs like this: as §3
The test system of test [24] is H4. The test is described as follows: Increase in light chain 3-GFP+ autophagosome vesicle number per cell in human H4 cells at 5.4 uM after 24 hrs by high throughput fluorescence microscopy relative to control. It counts as functional. The essentials:
as §2

The subject of test [25] is H4. The test is described as follows: Increase in light chain 3-GFP+ autophagosome vesicle area per cell in human H4 cells at 5.4 uM after 24 hrs by high throughput fluorescence microscopy relative to control. Type of test: functional. In short, it runs like this:
as §1

Test [26] concerns H4. In words: Induction of light chain 3-GFP level in human H4 cells at 5.4 uM after 24 hrs by high throughput fluorescence microscopy relative to control. It counts as functional. The essentials: as §2
The subject of test [27] is H4. The test is described as follows: Effect on FYVE-RFP+ vesicle intensity per cell in human H4 cells after 8 hrs relative to control. Type of test: functional. Details: concentration or dose not given beside the values. The essentials:
as §3

The test system of test [28] is H4. In words: Increase in light chain 3-GFP+ autophagosome vesicle intensity per cell in human H4 cells at 4.3 uM after 24 hrs by high throughput fluorescence microscopy relative to control. Type of test: functional. The essentials:
(§4)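 H4 cells stably expressing LC3-GFP were grown in DMEM with 10% FBS and 2 mM L-glutamine at 37°C, 5% CO2. They were exposed to each compound for 24 h, with DMSO as negative and rapamycin as positive control. Cells were then fixed in 4% paraformaldehyde and stained with 3 μg/ml DAPI. High-throughput fluorescence imaging scored LC3-GFP spot number, size and intensity, expressed relative to DMSO. Mean ± SD of triplicates; experiments repeated three times.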

The subject of test [29] is H4. The test is described as follows: Increase in light chain 3-GFP+ autophagosome vesicle area per cell in human H4 cells at 4.3 uM after 24 hrs by high throughput fluorescence microscopy relative to control. Type of test: functional. The essentials: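 H4 cells stably expressing LC3-GFP, seeded in 96-well plates and exposed to compound for 24 h; screening concentrations were 3–12 μM, with rapamycin 0.22 μM and bafilomycin A1 0.40 μM. Cells fixed in 4% paraformaldehyde and stained with 3 μg/ml DAPI. Number, size and intensity of LC3-GFP spots measured by high-throughput fluorescence microscopy and expressed as percent of DMSO-treated wells. Rapamycin was the positive control. Triplicate wells, mean ± SD; experiments repeated three times.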

Test [30] deals with H4. The test is described as follows: Increase in light chain 3-GFP+ autophagosome vesicle number per cell in human H4 cells at 4.3 uM after 24 hrs by high throughput fluorescence microscopy relative to control. It counts as functional. In short, it runs like this:
as §4

Test [31] relates to H4. The test is described as follows: Induction of light chain 3-GFP level in human H4 cells at 4.3 uM after 24 hrs by high throughput fluorescence microscopy relative to control. Type of test: functional. The essentials: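 H4 cells stably expressing LC3-GFP, grown in DMEM with 10% FBS, penicillin/streptomycin and 2 mM L-glutamine at 37°C, 5% CO2. Cells were seeded in 96-well plates and exposed to library compounds at 3–12 μM for 24 h, then fixed in 4% paraformaldehyde and stained with 3 μg/ml DAPI. LC3-GFP spot number, size and intensity were measured by high-throughput fluorescence microscopy and expressed relative to DMSO. Triplicates, mean ± SD.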

With `CN(C)CCCn1cc(C2=C(c3c[nH]c4ccccc34)C(=O)NC2=O)c2ccccc21` [GF-109203], the Activity is 208.08% with H4 [1], 47.77% in the test on H4 [2], 211.81% in the test on H4 [3] and 198.94% in the test with H4 [4].

With `COC(=O)C1=C(C)NC(C)=C(C(=O)OCCCN2CCC(c3ccccc3)(c3ccccc3)CC2)[C@H]1c1cccc([N+](=O)[O-])c1` [NIGULDIPINE], the Activity turned out to be 117.85% in the test with H4 [5]; 107.42% in the test with H4 [6]; 105.68% in the test with H4 [7]; 147.18% with H4 [8]; 132.78% with H4 [9]; 148.26% in the test on H4 [10]. Moreover, the Activity in the test on H4 [11] is 777.92%; in the test on H4 [12], 125.53%; with H4 [15] it was 71.65%; in the test on H4 [16], “Dose-dependent effect”; in the test with H4 [17] it was 405.33%; in the test on H4 [18], 282.89%. For the same compound, the result with H4 [13] was Active. Further, the outcome in test [14] was inactive.

Consider `O=c1[nH]c2ccccc2n1C1CCN(CCCC(c2ccc(F)cc2)c2ccc(F)cc2)CC1` [PIMOZIDE], for which the Activity with H4 [5] is 162.47%; in the test with H4 [6], 155.8%; with H4 [7], 152.01%; in the test with H4 [19], 103.96%; in the test with H4 [20], 447.75%; in the test with H4 [23] it was 94.42%. The Activity in the test with H4 [15] was 129.13%; in the test on H4 [16], “Dose-dependent effect”; in the test on H4 [24] it was 218.96%; in the test with H4 [25], 290.43%; in the test with H4 [26] it was 127.14%; with H4 [27], 73.64%. In [21], the outcome was inactive. In addition, in the test with H4 [22], the outcome was Active.

For `C=CCNC1=C2C[C@@H](C)C[C@H](OC)[C@H](O)[C@@H](C)/C=C(\C)[C@H](OC(N)=O)[C@@H](OC)/C=C\C=C(/C)C(=O)NC(=CC1=O)C2=O` [TANESPIMYCIN], the Activity with H4 [28] is recorded as 385.49%; with H4 [29] it was 364.98%; in the test with H4 [30] it was 293.36%; in the test with H4 [31], 66.89%.
